# Results published in ChEMBL document CHEMBL4261589, “Structure-based design of allosteric calpain-1 inhibitors populating a novel bioactivity space” (Eur J Med Chem, 2018).
# Active and inactive are the calls of the source. The calls are words filed in the database; no cut-off is given here.
# What was measured:
# [1] = molecular target: T1, Calpain-1 catalytic subunit (Sus scrofa, UniProt P35750); assay: Inhibition of full length porcine Calpain-1 complex using (H2NeK(-FAM)-EVYGMMK(DABCYL)eOH) substrate by FRET assay
# T1 sequence (P35750 whole entry): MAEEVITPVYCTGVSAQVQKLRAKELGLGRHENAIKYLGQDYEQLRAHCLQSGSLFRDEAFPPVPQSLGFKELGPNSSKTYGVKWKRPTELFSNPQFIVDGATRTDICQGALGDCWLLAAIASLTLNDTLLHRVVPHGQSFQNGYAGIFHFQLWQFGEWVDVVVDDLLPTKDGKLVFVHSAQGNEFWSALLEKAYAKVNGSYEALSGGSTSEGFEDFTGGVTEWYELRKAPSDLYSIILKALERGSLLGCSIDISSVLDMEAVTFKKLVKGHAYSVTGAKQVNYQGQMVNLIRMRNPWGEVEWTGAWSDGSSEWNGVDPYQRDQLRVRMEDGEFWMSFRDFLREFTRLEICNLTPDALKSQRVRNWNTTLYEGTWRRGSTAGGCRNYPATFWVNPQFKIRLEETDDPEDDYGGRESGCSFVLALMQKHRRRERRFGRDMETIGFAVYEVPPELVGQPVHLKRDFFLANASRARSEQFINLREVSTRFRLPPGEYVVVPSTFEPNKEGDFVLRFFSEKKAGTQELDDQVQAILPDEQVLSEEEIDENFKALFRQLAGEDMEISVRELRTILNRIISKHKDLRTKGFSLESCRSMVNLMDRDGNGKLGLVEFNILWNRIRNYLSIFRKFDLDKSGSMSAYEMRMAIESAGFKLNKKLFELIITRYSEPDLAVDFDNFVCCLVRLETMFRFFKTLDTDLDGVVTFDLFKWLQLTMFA
# How it was run: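 Purified porcine calpain-1 (25 nM) with 1 µM FAM/DABCYL α-spectrin peptide, cleaved at Tyr-Gly, in 10 mM HEPES, 10 mM DTT, 0.5 mM EDTA, 0.1% BSA, pH 6.8, at 37 °C. Compounds (5 nM–200 µM, from DMSO stock) were added before starting with 5 mM CaCl2. Fluorescence read at ex 490/em 520 nm. DMSO-alone controls were run. IC50 given as mean ± SD of three independent experiments.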
# [2] = molecular target: Calpain-1 catalytic subunit (Homo sapiens) (UniProt P07384); assay: Inhibition of human Calpain-1 active site domain using (H2NeK(-FAM)-EVYGMMK(DABCYL)eOH) substrate by FRET assay
# [3] = molecular target: Calpain small subunit 1 (Homo sapiens) (UniProt P04632); assay: Binding affinity to human Calpain-1 PEF(S) domain at 0.5 to 500 uM expressed in Escherichia coli BL21-CodonPlus (DE3) RP cells incubated for 5 mins by TNS displacement assay
# Chain of Calpain small subunit 1 (Homo sapiens) (P04632 whole entry, looked up): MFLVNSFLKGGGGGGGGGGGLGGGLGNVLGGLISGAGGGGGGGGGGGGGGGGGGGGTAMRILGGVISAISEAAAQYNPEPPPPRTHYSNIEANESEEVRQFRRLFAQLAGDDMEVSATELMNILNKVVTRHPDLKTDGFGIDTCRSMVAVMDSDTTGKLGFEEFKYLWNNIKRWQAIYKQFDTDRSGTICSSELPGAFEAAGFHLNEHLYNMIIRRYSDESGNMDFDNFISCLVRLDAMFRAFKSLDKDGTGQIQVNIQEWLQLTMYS
IC50 ([1]; read-out: IC50),IC50 [2],Activity [3],IC50 ([2]; read-out: IC50),IC50 [1],SMILES
20.5 µM,Not Active,,,,FC(F)(F)c1ccc(CSc2nnc3ccc(-c4ccccn4)nn23)cc1
7.5 µM,,Active,> 100 µM,,CC(C)(C)NC(=O)c1ccc(Oc2cc(F)c(CC(=O)O)cc2Cl)c(NS(=O)(=O)c2ccc(C3CC3)cc2Cl)c1 [VIDUPIPRANT]
,Not Active,,,Not Active,FC(F)(F)c1cccc(CSc2nnc3ccc(-c4ccccn4)nn23)c1
,Not Active,Active,,Not Active,O=C(NC1CCC(O)CC1)c1ccc(S(=O)(=O)Nc2cccc(C(F)(F)F)c2)cc1 (stereo not drawn)
,Not Active,,,Not Active,COCCOc1nc(-c2ccc(OC)cc2)n(-c2cccc(NC(=O)c3ccc(C)c(C(F)(F)F)c3)c2)n1
,Not Active,inactive,,Not Active,O=C1CCCN1c1cccc(NS(=O)(=O)c2cccc(C(F)(F)F)c2)c1
19.3 µM,,Active,17.8 µM,,O=C(O)/C(S)=C/c1ccc(I)cc1
,Not Active,,,Not Active,COCCOc1nc(-c2cccc(C(F)(F)F)c2)n(-c2ccc(NC(=O)C(C)C)cc2)n1
,Not Active,Active,,Not Active,NC(=O)c1cccc(NS(=O)(=O)c2cccc(C(F)(F)F)c2)c1
> 100 µM,,Active,41.1 µM,,O=C(O)c1cc(NS(=O)(=O)c2ccc(F)cc2)cnc1N1CCCCCC1
29.7 µM,Not Active,,,,O=C(CSc1nnc2ccc(-c3ccccn3)nn12)Nc1cccc(C(F)(F)F)c1
